From article PMC4363178 (Biochemical and biophysical research communications, 2015) come the findings set out here.

Peptide text beside a SMILES is read from it.

In assay [1] the target is T1, PDZ1 of mouse ZO2 (M-ZO2PDZ1) (Mus musculus, UniProt Q9Z0U1).
T1 sequence (Q9Z0U1 1-102): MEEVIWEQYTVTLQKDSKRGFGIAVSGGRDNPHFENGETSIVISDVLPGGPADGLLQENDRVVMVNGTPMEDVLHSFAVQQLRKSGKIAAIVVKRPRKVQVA
In words: NMR titration. The class given is binding. The settings on record: for Decrease of chemical shift change of R87 relative to wild-type Cln1-C: same concentration of wild-type Cln1-C, stated jointly for the two mutants. A digest of the protocol:
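His-tag-cleaved mouse ZO2 PDZ1 from E. coli BL21(DE3), 15N-labelled in M9 medium, at 0.1 mM in pH 5.2 buffer (50mM phosphate, 50mM NaCl, 0.2mM EDTA). Unmodified peptides (>95% pure; 50 mM stock) were added stepwise up to 12:1 peptide:protein, with ≤10% total dilution. A 1H-15N HSQC was recorded at each point at 600 MHz and 298K. Composite shift = {[δHN]^2 + [0.17 δN]^2}^1/2.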

Assay [2] has as its target PDZ1 domain of mouse ZO2 (M-ZO2PDZ1) (mouse) (UniProt Q9Z0U1). In words: NMR titration.

Chain of PDZ1 domain of mouse ZO2 (M-ZO2PDZ1) (mouse) (Q9Z0U1 1-104): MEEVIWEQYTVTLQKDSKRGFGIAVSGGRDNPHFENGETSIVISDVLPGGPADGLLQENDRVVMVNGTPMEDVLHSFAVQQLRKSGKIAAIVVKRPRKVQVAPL

On to `C[C@H](NC(=O)[C@H](Cc1ccc(O)cc1)NC(=O)[C@H](CC(=O)O)NC(=O)[C@H](CCCCN)NC(=O)CNC(=O)[C@H](CO)NC(=O)[C@H](CO)NC(=O)[C@@H]1CCCN1)C(=O)O` [Cln1-C-YA] (H-PSSGKDYA-OH), for which the dissociation constant Kd in assay [1] stood at 500 ± 250 µM.

Turning to PSSGKDVY [Cln1-C-VY], the “Decrease of chemical shift change of R87 relative to wild-type Cln1-C” value in assay [1] was 22 fold.

Take PSSGKDAA [Cln1-C-AA]: in assay [1], the “Decrease of chemical shift change of R87 relative to wild-type Cln1-C” value was determined as 22 fold.

Take `CC[C@H](C)[C@H](N)C(=O)N[C@@H](CC(C)C)C(=O)N[C@@H](CCCNC(=N)N)C(=O)N[C@@H](CCCCN)C(=O)N[C@@H](CCCNC(=N)N)C(=O)N[C@@H](CCC(=O)O)C(=O)N[C@@H](Cc1ccc(O)cc1)C(=O)N[C@H](C(=O)O)C(C)C` [PMP22-YV] (H-ILRKREYV-OH): in assay [1], the Kd stood at 150 ± 50 µM.

“mutant PMP22 C-terminal peptide PMP22-M1 (ILRKREYV)” came in with a Kd in assay [2] of 150 µM.
